This is a sample that favours compounds with a hit; in the whole collection about 1.9% have one here.
CHRM5 antagonist – human M5 muscarinic receptor antagonists, primary screen, CHO cells, Fluo-8 calcium fluorescence; Muscarinic acetylcholine receptor M5 (Homo sapiens), P08912; CHO-hM5 cells, ACh EC80; inhibition, % at 3 µM; 360,000 compounds, 0.59% hits; AID 624040, 2012;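 active = inhibition above a per-plate cutoff, the mean of that plate's test compounds plus 3 SD, cut at about 27% in these data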;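 note: 0% = acetylcholine EC80 with DMSO and 100% = DMSO without agonist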
CHRM4 agonist – human M4 muscarinic receptor agonists, primary screen, CHO-K1 cells, Fluo-8 calcium fluorescence | Muscarinic acetylcholine receptor M4 (Homo sapiens), P08173 | CHO-K1 hM4/Gqi5; vehicle 0%, full acetylcholine response 100% | 360,000 compounds, 0.14% hits | AID 624127, 2012 | activation, % at 3 µM;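 active = activation above the run mean over all test wells plus 3 SD, cut at about 32% in these data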;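 note: peak over basal fluorescence ratio per well then scaled between controls; 0% = DMSO wells and 100% = acetylcholine at EC100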
Target sequence (P08173 whole entry, looked up): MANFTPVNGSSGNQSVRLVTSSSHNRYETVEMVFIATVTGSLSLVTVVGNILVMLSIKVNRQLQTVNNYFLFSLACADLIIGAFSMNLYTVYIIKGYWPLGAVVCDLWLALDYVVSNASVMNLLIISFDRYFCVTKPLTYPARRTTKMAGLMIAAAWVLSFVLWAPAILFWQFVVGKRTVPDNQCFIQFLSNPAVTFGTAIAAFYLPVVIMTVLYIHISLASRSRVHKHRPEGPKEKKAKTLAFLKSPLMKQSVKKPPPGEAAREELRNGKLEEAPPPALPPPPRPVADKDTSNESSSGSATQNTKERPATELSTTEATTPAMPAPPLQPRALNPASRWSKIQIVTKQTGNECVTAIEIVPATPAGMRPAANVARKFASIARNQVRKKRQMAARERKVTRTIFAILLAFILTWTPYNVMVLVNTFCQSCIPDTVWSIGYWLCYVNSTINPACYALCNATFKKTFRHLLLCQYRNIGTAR
M5 PAM – human M5 muscarinic receptor positive allosteric modulators, primary screen, CHO-K1 cells, Fluo-8 calcium fluorescence | Muscarinic acetylcholine receptor M5 (Homo sapiens), P08912 | CHO-K1 hM5, ACh EC20 PAM; 0% = ACh EC20, 100% = ACh EC100 | activation, % at 3 µM | 360,000 compounds, 0.3% hits;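 active = activation above the run cutoff, the mean activation of all test compounds plus 3 SD, cut at about 18% in these data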
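system = human M5 receptor in CHO-K1 cells | reagent = EC20 acetylcholine as agonist stimulus | compound dosing = single-point, 3 µM nominal | incubation = Fluo-8 loading 80 min at 37 °C plus 30 min room temperature | detection = Fluo-8 calcium dye fluorescence, kinetic read | benchmarks = low control EC20 acetylcholine (0%), high control EC100 acetylcholine (100%)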
CHRM4 antagonist – human M4 muscarinic receptor antagonists, primary screen, CHO cells, Fluo-8 calcium fluorescence; CHO-hM4 cells, ACh EC80; 360,000 compounds, 0.73% hits; inhibition, % at 3 µM;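 active = inhibition above its plate's cutoff, the mean inhibition of sample wells plus 3 SD, cut at about 27% in these data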;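 note: 0% = acetylcholine EC80 with DMSO and 100% = DMSO without agonist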
CHRM4 PAM – human M4 muscarinic receptor positive allosteric modulators, primary screen, CHO-K1 cells, Fluo-8 calcium fluorescence. Muscarinic acetylcholine receptor M4 (Homo sapiens), P08173. CHO-K1 hM4/Gqi5, ACh EC20; 0% = ACh EC20, 100% = maximal ACh. activation, % at 3 µM. 360,000 compounds, 0.4% hits;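 active = activation above its plate's cutoff, the mean activation of sample wells plus 3 SD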
CHRM5 agonist – human M5 muscarinic receptor agonists, primary screen, CHO-K1 cells, Fluo-8 calcium fluorescence; CHO-K1 hM5 cells; 0% DMSO wells, 100% maximal acetylcholine response; activation, % at 3 µM; 360,000 compounds, 0.19% hits; AID 624037, 2012;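 active = activation above the run's mean over test compounds plus 3 SD, cut at about 23% in these data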;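 note: signal is peak over basal fluorescence ratio across the kinetic read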
Starred values were filed as active, the others as inactive.

For O=C(NCCOc1ccccc1)c1cc(C(=O)NCCOc2ccccc2)cc([N+](=O)[O-])c1 the results were CHRM5 antagonist 27*, CHRM4 agonist 27, M5 PAM -21, CHRM4 antagonist 15, CHRM4 PAM -28 and CHRM5 agonist 9.
Screening CC(C)N1CCC1(C)C(=O)Nc1cccc2ccccc12 (stereo not given) returned CHRM5 antagonist 12, CHRM4 agonist 0, M5 PAM 5, CHRM4 antagonist -5, CHRM4 PAM 1 and CHRM5 agonist -4.
Screening CSc1nc(N)nc(SCC(=O)c2ccccc2)c1C#N returned CHRM5 antagonist -8, CHRM4 agonist 9, M5 PAM -10, CHRM4 antagonist -5, CHRM4 PAM -3 and CHRM5 agonist 5.
Screening Cc1cc(NC(=O)CCCN2C(=O)c3cccc4cccc(c34)C2=O)no1 returned CHRM5 antagonist 4, CHRM4 agonist -1, M5 PAM 15, CHRM4 antagonist -28, CHRM4 PAM 19* and CHRM5 agonist -2.
For CC(NC(=O)Nc1ccc(Cl)c(Cl)c1)C(c1ccccc1)N1CCOCC1 (stereo not given) the results were CHRM5 antagonist 31*, CHRM4 agonist 73*, M5 PAM -16, CHRM4 antagonist 6, CHRM4 PAM -7 and CHRM5 agonist 18.
For COc1ccc(C2C(C(=O)O)CCC(=O)N2c2ccc(OC)cc2)cc1 (stereo not given) the results were CHRM5 antagonist -5, CHRM4 agonist 2, M5 PAM -4, CHRM4 antagonist 2, CHRM4 PAM -4 and CHRM5 agonist 1.
For COC(=O)C[C@@H]1CC[C@@H](NS(=O)(=O)c2ccccc2OC)[C@@H](CO)O1 the results were CHRM5 antagonist 8, CHRM4 agonist 1, M5 PAM -2, CHRM4 antagonist -14, CHRM4 PAM 9 and CHRM5 agonist 1.
For O=C(CCNC(=O)c1ccco1)Nc1ccccc1 the results were CHRM5 antagonist 9, CHRM4 agonist 2, M5 PAM 2, CHRM4 antagonist -12, CHRM4 PAM 16* and CHRM5 agonist -1.
`O=C(c1cc(-c2ccccc2)on1)N(Cc1cccnc1)C(c1ccccn1)c1nc2ccccc2[nH]1` (stereo not given) gave CHRM5 antagonist -1, CHRM4 agonist 6, M5 PAM -5, CHRM4 antagonist 2, CHRM4 PAM 2 and CHRM5 agonist 2.
CC(=O)c1c(O)cc(C)n(-c2ccc(F)cc2)c1=O was read as CHRM5 antagonist 2, CHRM4 agonist 0, M5 PAM 3, CHRM4 antagonist 9, CHRM4 PAM -2 and CHRM5 agonist -2.
Screening COc1cc2c(cc1OC)C(c1ccccc1[N+](=O)[O-])=NCC2 returned CHRM5 antagonist 2, CHRM4 agonist 1, M5 PAM -5, CHRM4 antagonist -7, CHRM4 PAM 12 and CHRM5 agonist 1.
`Cc1cccc(C)c1NC(=O)C1C(c2ccc3c(c2)OCO3)=Nc2ccccc2N1C(=O)c1ccccn1` (stereo not given) gave CHRM5 antagonist -14, CHRM4 agonist 17, M5 PAM 0, CHRM4 antagonist -8, CHRM4 PAM -1 and CHRM5 agonist 1.
For O=c1c2ccccc2oc2nc(-c3ccco3)n(Cc3ccccc3)c(=O)c12 the results were CHRM5 antagonist 3, CHRM4 agonist 1, M5 PAM 37*, CHRM4 antagonist 13, CHRM4 PAM 10 and CHRM5 agonist -3.
CCOC(=O)C1CCN(c2cc3c(cc2NC(=O)c2ccccc2Cl)n(C)c(=O)n3C)CC1 was read as CHRM5 antagonist 26, CHRM4 agonist 12, M5 PAM -12, CHRM4 antagonist 9, CHRM4 PAM -8 and CHRM5 agonist -7.
For COc1cc(/C=C2\SC(=O)N(c3cccc(Cl)c3)C2=O)cc([N+](=O)[O-])c1O the results were CHRM5 antagonist -8, CHRM4 agonist 0, M5 PAM 11, CHRM4 antagonist -9, CHRM4 PAM 23* and CHRM5 agonist 0.
Cn1ccc2c(-c3ccc(C(=O)O)cc3)cc3c(c21)C1CCC3C1 (stereo not given) was read as CHRM5 antagonist -2, CHRM4 agonist -1, M5 PAM 2, CHRM4 antagonist 1, CHRM4 PAM -7 and CHRM5 agonist -7.
CCCn1c(Cc2ccccc2)n[nH]c1=S was read as CHRM5 antagonist 5, CHRM4 agonist 1, M5 PAM -5, CHRM4 antagonist 4, CHRM4 PAM 4 and CHRM5 agonist -7.
CCN(CC(=O)Nc1c(F)cccc1F)C(=O)/C=C/c1cn(Cc2ccccc2)nc1-c1cccnc1 was read as CHRM5 antagonist 27*, CHRM4 agonist 2, M5 PAM -6, CHRM4 antagonist 7, CHRM4 PAM 1 and CHRM5 agonist -3.
For c1ccc(-c2ccc(OCCCNC3CCCC3)cc2)cc1 the results were CHRM5 antagonist 33*, CHRM4 agonist 30, M5 PAM -16, CHRM4 antagonist 39*, CHRM4 PAM -22 and CHRM5 agonist 4.
Screening O=S(=O)(/N=S1/CC=CCN1S(=O)(=O)c1ccccc1)c1ccccc1 (stereo not given) returned CHRM5 antagonist 6, CHRM4 agonist 22, M5 PAM 3, CHRM4 antagonist 16, CHRM4 PAM -7 and CHRM5 agonist 26*.
COc1ccc(S(=O)(=O)NC(=O)C2(C)CCN2C(=O)Cc2cc(C)cc(C)c2)cc1OC (stereo not given) was read as CHRM5 antagonist 1, CHRM4 agonist 0, M5 PAM -3, CHRM4 antagonist 4, CHRM4 PAM -2 and CHRM5 agonist 0.
For C1CCN(C2CCN(c3nc4nonc4nc3N3CCSCC3)CC2)C1 the results were CHRM5 antagonist 7, CHRM4 agonist 1, M5 PAM -11, CHRM4 antagonist 31*, CHRM4 PAM -20 and CHRM5 agonist -9.
`COc1ccccc1NC(=O)c1cc2cc(Br)ccc2cc1O` gave CHRM5 antagonist 37*, CHRM4 agonist 33*, M5 PAM -18, CHRM4 antagonist 28*, CHRM4 PAM -19 and CHRM5 agonist 6.
`CN1CCC(N2CCN(C3CN(C4CCCC4)S(=O)(=O)C3)CC2)CC1` (stereo not given) gave CHRM5 antagonist 0, CHRM4 agonist 1, M5 PAM -1, CHRM4 antagonist 1, CHRM4 PAM 2 and CHRM5 agonist 2.

Assay outcomes (PubChem BioAssay)
